The source made the active and inactive calls. The rule behind the calls is not given here.
Legend:
[1] = tested on: RAW264.7; assay: Cytotoxicity against mouse RAW264.7 cells assessed as reduction in cell viability after 24 hrs by MTT assay; assay type: functional, cell-based; conditions: RAW264.7, 24 h
How it was run: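 RAW 264.7 mouse macrophage line kept in RPMI 1640 with 10% FBS, L-glutamine and antibiotics. Treated with 1–100 μM for 24 h, then MTT at 37 °C for 4 h. Formazan taken up in DMSO and read at 540 nm. Triplicate, at least three independent experiments. IC50 is the concentration giving 50% loss of viability relative to untreated cells.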

[2] = tested on: HeLa; assay: Cytotoxicity against human HeLa cells assessed as reduction in cell viability after 24 hrs by MTT assay; assay type: functional, cell-based
How it was run: (§1)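 Cancer cells kept in DMEM with 10% FBS, L-glutamine and antibiotics. Exposed to 1–100 μM for 24 h, then MTT at 37 °C for 4 h. Formazan dissolved in DMSO and read at 540 nm. Triplicate wells, at least three independent experiments. Viability reduction expressed against untreated cultures. IC50 is the concentration giving 50% loss of viability.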

[3] = tested on: HepG2; assay: Cytotoxicity against human HepG2 cells assessed as reduction in cell viability after 24 hrs by MTT assay; assay type: functional, cell-based; conditions: HepG2, 24 h; how it was run: as §1
[4] = tested on: HT-29; assay: Cytotoxicity against human HT-29 cells assessed as reduction in cell viability after 24 hrs by MTT assay; assay type: functional, cell-based; conditions: HT-29, 24 h; how it was run: as §1
[5] = Toxicity in thioglycolate-induced mouse peritoneal macrophages assessed as reduction in cell viability after 24 hrs by MTT assay; assay type: cell-based; conditions: peritoneal macrophage cell
How it was run: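 Primary peritoneal macrophages from thioglycolate-injected mice exposed to a range of concentrations for 24 h. Viability read by MTT at 37 °C for 4 h, formazan dissolved in DMSO, absorbance at 540 nm. Three independent experiments in duplicate, means ± SD.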

[6] = Toxicity in thioglycolate-induced mouse peritoneal macrophages assessed as induction of apoptosis after 24 hrs by flow cytometry; assay type: cell-based; conditions: peritoneal macrophage cell
How it was run: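 Peritoneal macrophages collected from thioglycolate-injected mice and treated across a concentration range for 24 h. Stained with PI and analysed by flow cytometry for apoptotic percentage. Means ± SD of three independent experiments done in duplicate.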

[7] = tested on: RAW264.7; assay: Induction of apoptosis in mouse RAW264.7 cells at 1 to 25 uM after 24 hrs by flow cytometry; assay type: functional, cell-based
How it was run: (§2)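 RAW 264.7 cells exposed to 1–25 μM for 24 h. Stained with 0.005% (w/v) propidium iodide and analysed at once by flow cytometry. Apoptotic and necrotic fractions taken from a forward scatter versus PI fluorescence dot plot. Means ± SD of three independent experiments in triplicate.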

[8] = tested on: RAW264.7; assay: Induction of apoptosis in mouse RAW264.7 cells at 1 uM after 24 hrs by flow cytometry; assay type: functional; how it was run: as §2
[9] = tested on: RAW264.7; assay: Induction of apoptosis in mouse RAW264.7 cells assessed as caspase 8 activation at 5 uM after 24 hrs by fluorimetry; assay type: functional, cell-based
How it was run: (§3)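 RAW cells treated with 5 μM for 24 h, with or without 40 μM z-VAD. Caspase activity read fluorimetrically in cytosolic extracts. Substrates: Ac-DEVD-AMC for caspase-3, Ac-IETD-AFC for caspase-8, Ac-LEHD-AFC for caspase-9. Means ± SD of three independent experiments run in triplicate.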

[10] = tested on: RAW264.7; assay: Induction of apoptosis in mouse RAW264.7 cells assessed as caspase 9 activation at 5 uM after 24 hrs by fluorimetry; assay type: functional, cell-based; how it was run: as §3
[11] = tested on: RAW264.7; assay: Induction of apoptosis in mouse RAW264.7 cells assessed as caspase 3 activation at 5 uM after 24 hrs by fluorimetry; assay type: functional, cell-based; how it was run: as §3
[12] = tested on: RAW264.7; assay: Induction of apoptosis in mouse RAW264.7 cells assessed as caspase 8 activation at 5 uM in presence of 40 uM caspase inhibitor z-VAD after 24 hrs by fluorimetric assay; assay type: functional, cell-based; how it was run: as §3
[13] = tested on: RAW264.7; assay: Induction of apoptosis in mouse RAW264.7 cells assessed as caspase 9 activation at 5 uM in presence of 40 uM caspase inhibitor z-VAD after 24 hrs by fluorimetric assay; assay type: functional, cell-based; how it was run: as §3
[14] = tested on: RAW264.7; assay: Induction of apoptosis in mouse RAW264.7 cells assessed as caspase 3 activation at 5 uM in presence of 40 uM caspase inhibitor z-VAD after 24 hrs by fluorimetric assay; assay type: functional, cell-based; how it was run: as §3
[15] = tested on: RAW264.7; assay: Induction of apoptosis in mouse RAW264.7 cells at 5 uM in presence of 40 uM caspase inhibitor z-VAD after 24 hrs by flow cytometry; assay type: functional, cell-based
How it was run: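 RAW 264.7 cells given 5 μM for 24 h, with or without 40 μM z-VAD. Stained with 0.005% (w/v) PI and analysed by flow cytometry. Apoptotic percentage taken from a forward scatter versus PI fluorescence dot plot. Three independent experiments in triplicate, means ± SD.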

[16] = tested on: RAW264.7; assay: Increase in p53 protein expression in mouse RAW264.7 cells at 5 uM by Western blot; assay type: functional, cell-based
How it was run: (§4)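 RAW 264.7 cells incubated with 5 μM and sampled at several time points. Cytosolic extracts run on SDS–PAGE (10–15% gels) and blotted to PVDF. Probed for p53, Bax, Bcl-2, Bcl-xl, XIAP, IAP-1 and IAP-2, then HRP secondary and chemiluminescence. β-actin served as loading control. Protein measured by Bio-Rad assay.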

[17] = tested on: RAW264.7; assay: Increase in Bax protein expression in mouse RAW264.7 cells at 5 uM by Western blot; assay type: functional, cell-based; how it was run: as §4
[18] = tested on: RAW264.7; assay: Decrease in Bcl-2 protein expression in mouse RAW264.7 cells at 5 uM by Western blot; assay type: functional, cell-based; how it was run: as §4
[19] = tested on: RAW264.7; assay: Decrease in Bcl-xl protein expression in mouse RAW264.7 cells at 5 uM by Western blot; assay type: functional, cell-based; how it was run: as §4
[20] = tested on: RAW264.7; assay: Decrease in IAP protein expression in mouse RAW264.7 cells at 5 uM by Western blot; assay type: functional, cell-based; how it was run: as §4

Q: With C=C1C(=O)[C@@]23CC[C@H]4[C@@](C)(CCC[C@@]4(C)C(=O)OC)[C@@H]2CC[C@@H]1C3 as the compound, how does the IC50 [1] read?
A: 1 µM

Q: And the IC50 [2]?
A: 50 µM

Q: What about the IC50 [3] of the same compound?
A: 75 µM

Q: And the IC50 [4]?
A: 30 µM

Q: And the Activity [5]?
A: Non-toxic

Q: What about the Activity [6] of the same compound?
A: Non-toxic

Q: And the Activity [7]?
A: Active

Q: And the Activity [8]?
A: 50%

Q: And the Activity [9]?
A: Active

Q: What about the Activity [10] of the same compound?
A: Active

Q: And the Activity [11]?
A: Active

Q: And the Activity [12]?
A: inactive

Q: What about the Activity [13] of the same compound?
A: inactive

Q: And the Activity [14]?
A: inactive

Q: What about the Activity [15] of the same compound?
A: inactive

Q: And the Activity [16]?
A: Active

Q: And the Activity [17]?
A: Active

Q: And the Activity [18]?
A: Active

Q: What about the Activity [19] of the same compound?
A: Active

Q: And the Activity [20]?
A: Active
